An excerpt weighted towards active compounds, which were near 2.9% of everything screened.
C2C12 statin – protects C2C12 myotubes from simvastatin toxicity; ATP luminescence, 48 h; scaled: DMSO 0, geranylgeraniol control 100; rescue of ATP level, % at 7.49 µM; hit rate 0.78% among 330,000; AID 602340;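 active = mean ATP rescue above about 67%, or every replicate alone reaching that limit, limit read from the data, passing the limit was not always enough; inconclusive = no clear call, values can overlap the other calls; inactive = mean under the limit and some replicate under it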;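 note: myotubes were challenged with 10 µM simvastatin during compound exposure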
S100A4 MyoIIA – blocks human S100A4 binding to myosin IIA peptide; P26447; S100A4/TAMRA-MyoIIA peptide fluorescence polarization; inhibition, % at 10.7 µM; hit rate 0.14% among 360,000; AID 652163;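 active = mean inhibition of at least 70% across replicates, with every replicate also reaching that level; inconclusive = mean inhibition reaches 70% but some replicates fall short; inactive = mean inhibition below 70%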
Target sequence (P26447 whole entry, looked up): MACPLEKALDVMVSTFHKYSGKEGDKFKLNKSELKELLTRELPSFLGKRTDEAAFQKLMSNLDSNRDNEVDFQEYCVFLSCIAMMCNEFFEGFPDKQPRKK
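Material: S100A4 monomer protein / Buffer or medium: 50 mM HEPES pH 7.2, 10 mM CaCl2, 100 mM KCl / Times: 5 min incubation before reading / Benchmarks: neutral control DMSO, positive control TFP / Reagent: labelled myosin peptide probe, 5 nM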
SIRT5 block – blocks human SIRT5 desuccinylation of peptide | Purified SirT5, succinyl-peptide AMC, trypsin-coupled fluorescence | inhibition, % at 15 µM | hit rate 1.1% among 330,000; in the data active = inhibition above about 15%; inconclusive = no clear call, values can overlap the other calls
Target sequence (Q9NXA8 whole entry, looked up): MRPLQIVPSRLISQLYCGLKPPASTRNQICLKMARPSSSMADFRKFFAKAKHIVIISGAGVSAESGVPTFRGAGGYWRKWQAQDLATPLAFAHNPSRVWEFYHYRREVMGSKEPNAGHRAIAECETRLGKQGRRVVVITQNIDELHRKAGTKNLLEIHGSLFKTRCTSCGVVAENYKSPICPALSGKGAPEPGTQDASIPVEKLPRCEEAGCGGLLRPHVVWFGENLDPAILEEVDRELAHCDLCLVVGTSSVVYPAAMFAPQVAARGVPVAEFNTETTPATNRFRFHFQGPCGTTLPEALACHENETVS
DENV2 CPE rescue – protects cells from dengue virus 2 cytopathic effect; DENV2-infected cells, cytopathic effect rescue, plate reader; CPE inhibition, % at 9.99 µM; hit rate 1.7% among 350,000; AID 651640; in the data active = CPE inhibition above about 20%, passing the limit was not always enough; inconclusive = no clear call, values can overlap the other calls; tested in BHK-21 cells;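 note: 0% = median of neutral control wells and 100% = median of positive control wells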
PGC1a acetyl inh – PGC1a acetylation modulation, inhibitor mode. hit rate 0.17% among 350,000. U2OS PGC1a acetylation, AlphaScreen anti-acetyl-lysine; with virally co-expressed GCN5 acetyltransferase. AID 651687. inhibition, % at 15.6 µM;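 active = every replicate shows inhibition of at least 40%; inconclusive = mean inhibition at least 40% but some replicate below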;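 note: 0% = neutral control wells and 100% = positive control wells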
Numbers without * were called inactive; ! = a repeat was not active.

What do the screens show for `C[C@H](CO)N1C[C@H](C)[C@@H](CN(C)Cc2ccc(Cl)c(Cl)c2)Oc2ccc(NS(=O)(=O)c3cn(C)cn3)cc2CC1=O`?
C2C12 statin: 165.5*; S100A4 MyoIIA: -11.2; SIRT5 block: 0.4; DENV2 CPE rescue: -3.7; PGC1a acetyl inh: -0.7

Results for C[C@@H](NC(=O)[C@@H]1[C@@H](CO)[C@@H]2Cn3c(cccc3=O)[C@@H]2N1Cc1ccncc1)c1ccccc1 ?
C2C12 statin: -9.1; S100A4 MyoIIA: 10.0; SIRT5 block: -2.7; DENV2 CPE rescue: inconclusive

How did CCOC(=O)CN1C(=O)S/C(=C\c2ccc3c(c2)OCO3)C1=O do in these assays?
C2C12 statin: 18.8; S100A4 MyoIIA: 1.6; SIRT5 block: 1.5; DENV2 CPE rescue: 13.1; PGC1a acetyl inh: 1.5

How did O=C(C[C@H]1CC[C@@H](NC(=O)C2CC2)[C@H](CO)O1)Nc1ccccc1 do in these assays?
C2C12 statin: -3.8; S100A4 MyoIIA: 27.7; SIRT5 block: 2.5; DENV2 CPE rescue: 4.6; PGC1a acetyl inh: -0.4

How did COc1ccc(S(=O)(=O)Nc2ccc3c(c2)C(=O)N([C@@H](C)CO)C[C@@H](C)[C@@H](CN(C)C(=O)Cc2ccccc2)OCCCC[C@@H](C)O3)cc1 do in these assays?
S100A4 MyoIIA: -24.0; SIRT5 block: 4.1; DENV2 CPE rescue: 21.1*; PGC1a acetyl inh: -1.3

What do the screens show for `O=C(NCC1CC1)[C@H]1[C@H](CO)[C@H]2Cn3c(ccc(-c4ccccc4F)c3=O)[C@@H]1N2Cc1ccccc1`?
C2C12 statin: 4.5; SIRT5 block: -4.1; DENV2 CPE rescue: inconclusive

How did COc1cccc(CN2CCNC(=O)C2CC(=O)NCCN2CCCCC2=O)c1 (centres undefined) do in these assays?
C2C12 statin: 85.9*; S100A4 MyoIIA: -0.5; SIRT5 block: -1.9; DENV2 CPE rescue: 15.3; PGC1a acetyl inh: 5.0

Results for O=C(C[C@H]1CC[C@H](NC(=O)C2CCOCC2)[C@H](CO)O1)NCC1CCCCC1 ?
C2C12 statin: 3.1; S100A4 MyoIIA: -5.8; SIRT5 block: -7.6; DENV2 CPE rescue: -0.6; PGC1a acetyl inh: 2.2

How did COc1ccc(N2CCN(C(=O)COc3ccc4c(C)cc(=O)oc4c3C)CC2)cc1 do in these assays?
C2C12 statin: 107.5*; S100A4 MyoIIA: -11.6; SIRT5 block: -2.2; DENV2 CPE rescue: 12.6; PGC1a acetyl inh: 4.0

How did CCC(=O)N1[C@@H](CO)[C@@H](c2ccccc2)C12CN(C(=O)CN1CCOCC1)C2 do in these assays?
DENV2 CPE rescue: -3.5; PGC1a acetyl inh: -8.0

How did CC(/C=C\c1cccnc1)=C/C(=O)O do in these assays?
C2C12 statin: 116.1*!; PGC1a acetyl inh: -6.2

How did C/C=C/c1ccc2c(c1)[C@H]1[C@H](CCN1Cc1ccc(F)cc1)[C@H](CO)N2 do in these assays?
S100A4 MyoIIA: 5.5; SIRT5 block: -2.3; DENV2 CPE rescue: 37.9*; PGC1a acetyl inh: 7.9

What do the screens show for `COc1cnc(-c2ccccn2)nc1Sc1ccc(Cl)cc1`?
C2C12 statin: -2.6

How did CC(=O)Nc1ccc(CN2CCC(N3CCC(C(=O)NC4CC4)CC3)CC2)cc1 do in these assays?
C2C12 statin: 1.8; S100A4 MyoIIA: 2.1; DENV2 CPE rescue: -6.9; PGC1a acetyl inh: -5.4

How did COc1ccc(NC(=O)Nc2ccc3c(c2)C(=O)N([C@H](C)CO)C[C@@H](C)[C@@H](CN(C)C(=O)Cc2ccccc2)OCCCC[C@H](C)O3)cc1 do in these assays?
S100A4 MyoIIA: 1.6; SIRT5 block: -1.4; DENV2 CPE rescue: -10.8; PGC1a acetyl inh: -7.2

How did O=C(Cn1ccc(NC(=O)OCc2ccccc2)nc1=O)NCCCN1CCCC1=O do in these assays?
C2C12 statin: 3.0; S100A4 MyoIIA: -5.7; DENV2 CPE rescue: 113.6*

How did NCC[C@@H]1CC[C@@H](NC(=O)Nc2ccc(F)cc2)[C@H](CO)O1 do in these assays?
C2C12 statin: -1.9; S100A4 MyoIIA: 5.5; SIRT5 block: -0.1; DENV2 CPE rescue: -11.8; PGC1a acetyl inh: 2.6

How did C[C@H](CO)N1C[C@H](C)[C@@H](CN(C)S(=O)(=O)c2cn(C)cn2)Oc2c(NS(=O)(=O)c3ccccc3)cccc2C1=O do in these assays?
C2C12 statin: -0.2; S100A4 MyoIIA: 1.2; SIRT5 block: -7.8; DENV2 CPE rescue: 23.1*!; PGC1a acetyl inh: 8.4

Results for Cc1ccc(S(=O)(=O)N(C)C[C@H]2Oc3c(NC(=O)C4CCOCC4)cccc3C(=O)N([C@H](C)CO)C[C@H]2C)cc1 ?
C2C12 statin: 6.1; S100A4 MyoIIA: -16.4; SIRT5 block: 0.9; DENV2 CPE rescue: -2.4; PGC1a acetyl inh: 1.9

Results for O=C(CN(CC1CCCO1)S(=O)(=O)c1ccc(S(=O)(=O)NCC2CCCO2)cc1)Nc1ccccc1 (centres undefined) ?
C2C12 statin: -17.5; S100A4 MyoIIA: 2.9; SIRT5 block: 0.3; DENV2 CPE rescue: -4.7; PGC1a acetyl inh: -20.1

Results for COc1cccc(-c2ccc([C@@H]3[C@H]4CN(CC5CC5)CCCCN4[C@H]3CO)cc2)c1 ?
C2C12 statin: 14.3; S100A4 MyoIIA: -12.4; SIRT5 block: -2.6; DENV2 CPE rescue: 58.4*; PGC1a acetyl inh: -18.8

How did CCCC(=O)N(Cc1cc2cc(C)ccc2[nH]c1=O)c1ccccc1OC do in these assays?
C2C12 statin: 76.1*; PGC1a acetyl inh: -1.9

Results for CCOC(=O)[C@@H]1[C@H]2COc3cc(OC)ccc3[C@@H]2N2C(=O)N(c3cccc(C)c3)C(=O)[C@]12C ?
C2C12 statin: 11.3; S100A4 MyoIIA: 87.2*; DENV2 CPE rescue: -15.0; PGC1a acetyl inh: -0.1

What do the screens show for `Cc1ccc(S(=O)(=O)Nc2ccc3c(c2)C(=O)N([C@@H](C)CO)C[C@@H](C)[C@@H](CN(C)Cc2ccc(-c4ccccc4)cc2)O3)cc1`?
C2C12 statin: 21.1; S100A4 MyoIIA: 0.2; SIRT5 block: 16.5*; DENV2 CPE rescue: 4.5; PGC1a acetyl inh: -11.3

How did C[C@@H]1CCCCO[C@H](CN(C)S(C)(=O)=O)[C@@H](C)CN([C@@H](C)CO)C(=O)c2cc(NS(=O)(=O)c3ccc(F)cc3)ccc2O1 do in these assays?
C2C12 statin: 102.1*; S100A4 MyoIIA: -3.5; SIRT5 block: 3.6; DENV2 CPE rescue: 10.4; PGC1a acetyl inh: 9.1

High-throughput results: PubChem, Broad Institute
